Assay results: ChEMBL document CHEMBL2203175, “Discovery and optimization of sulfonyl acrylonitriles as selective, covalent inhibitors of protein phosphatase methylesterase-1” (J Med Chem, 2011)
Active and inactive are the calls of the source. The calls are words filed in the database; no cut-off is given here.

Experiments:
[1] = target: Fatty acid synthase (Homo sapiens) (UniProt P49327); experiment: Inhibition of FASN binding to FP-biotin in [12C][14N]-lysine, arginine and [13C6][15N2]-lysine, arginine labeled HEK293T cells at 20 uM after 1 hr by isotopic activity-based protein profiling-MudPIT assay; type: cell-based; details: HEK-293T
In short: (§1)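 SILAC HEK 293T: light cells (12C14N-Lys/Arg) treated with compound, heavy cells (13C6 15N2-Lys/Arg) with DMSO, 1 h at 37 °C. Proteomes were mixed 1:1 (0.5 mg each) and labeled with FP-biotin (5 μM, 1 h, 25 °C), then streptavidin-enriched, digested on bead with trypsin, and run by MudPIT. Light/heavy ratios were normalized to a DMSO/DMSO control. Only SHs with ≥2 quantifiable peptides were kept; mean ± SEM across peptides.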

[2] = target: Diacylglycerol lipase-beta (Homo sapiens) (UniProt Q8NCG7); experiment: Inhibition of DAGLB binding to FP-biotin in [12C][14N]-lysine, arginine and [13C6][15N2]-lysine, arginine labeled HEK293T cells at 20 uM after 1 hr by isotopic activity-based protein profiling-MudPIT assay; type: cell-based; details: HEK-293T; in short: as §1
[3] = target: T1, Protein phosphatase methylesterase 1 (Homo sapiens) (UniProt Q9Y570); details: HEK-293T, 50 uM
T1 sequence (whole entry): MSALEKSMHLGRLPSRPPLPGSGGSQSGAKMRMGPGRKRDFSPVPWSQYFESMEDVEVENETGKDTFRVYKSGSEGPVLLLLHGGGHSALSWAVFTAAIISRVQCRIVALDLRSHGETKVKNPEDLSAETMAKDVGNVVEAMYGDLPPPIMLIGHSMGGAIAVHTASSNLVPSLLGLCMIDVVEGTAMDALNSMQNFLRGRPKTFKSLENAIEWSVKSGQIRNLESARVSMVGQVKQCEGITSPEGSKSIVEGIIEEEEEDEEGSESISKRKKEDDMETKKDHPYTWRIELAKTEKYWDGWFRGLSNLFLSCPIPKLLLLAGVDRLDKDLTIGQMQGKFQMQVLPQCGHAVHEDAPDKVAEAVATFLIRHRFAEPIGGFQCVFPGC

[4] = target: Acyl-protein thioesterase 1 (Homo sapiens) (UniProt O75608); experiment: Inhibition of LYPLA1 binding to FP-biotin in [12C][14N]-lysine, arginine and [13C6][15N2]-lysine, arginine labeled HEK293T cells at 20 uM after 1 hr by isotopic activity-based protein profiling-MudPIT assay; type: cell-based; details: HEK-293T; in short: as §1
[5] = target: T1, Protein phosphatase methylesterase 1 (Homo sapiens); experiment: Inhibition of PME1 overexpressed in HEK293T cells assessed as reduction in demethylated PP2A level at 20 uM after 1 hr by Western blot analysis relative to control; type: cell-based; details: HEK-293T
In short: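 HEK 293T cells, either stably overexpressing PME-1 or untransfected, treated in medium for 1 h at 37 °C. Total cell extract (2 mg/mL) run on reducing SDS-PAGE (10%) and blotted with demethylated-specific (4b7), methylated-specific (2A10) and total PP2A antibodies, imaged by infrared fluorescence. Mean ± SEM, n = 3, compared against DMSO-treated cells.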

[6] = target: S-formylglutathione hydrolase (Homo sapiens) (UniProt P10768); experiment: Inhibition of ESD binding to FP-biotin in [12C][14N]-lysine, arginine and [13C6][15N2]-lysine, arginine labeled HEK293T cells at 20 uM after 1 hr by isotopic activity-based protein profiling-MudPIT assay; type: cell-based; details: HEK-293T; in short: as §1
[7] = target: Alpha/beta hydrolase domain-containing protein 17B (Homo sapiens) (UniProt Q5VST6); experiment: Inhibition of FAM108B1 binding to FP-biotin in [12C][14N]-lysine, arginine and [13C6][15N2]-lysine, arginine labeled HEK293T cells at 20 uM after 1 hr by isotopic activity-based protein profiling-MudPIT assay; type: cell-based; details: HEK-293T; in short: as §1
[8] = target: Testis-expressed protein 30 (Homo sapiens) (UniProt Q5JUR7); experiment: Inhibition of C13orf27 binding to FP-biotin in [12C][14N]-lysine, arginine and [13C6][15N2]-lysine, arginine labeled HEK293T cells at 20 uM after 1 hr by isotopic activity-based protein profiling-MudPIT assay; type: cell-based; details: HEK-293T; in short: as §1
[9] = target: Lysosomal phospholipase A and acyltransferase (Homo sapiens) (UniProt Q8NCC3); experiment: Inhibition of LYPLA3 binding to FP-biotin in [12C][14N]-lysine, arginine and [13C6][15N2]-lysine, arginine labeled HEK293T cells at 20 uM after 1 hr by isotopic activity-based protein profiling-MudPIT assay; type: cell-based; details: HEK-293T; in short: as §1
[10] = target: Platelet-activating factor acetylhydrolase IB subunit alpha2 (Homo sapiens) (UniProt P68402); experiment: Inhibition of PAFAH1B2 binding to FP-biotin in [12C][14N]-lysine, arginine and [13C6][15N2]-lysine, arginine labeled HEK293T cells at 20 uM after 1 hr by isotopic activity-based protein profiling-MudPIT assay; type: cell-based; details: HEK-293T; in short: as §1
[11] = target: Patatin-like phospholipase domain-containing protein 6 (Homo sapiens) (UniProt Q8IY17); experiment: Inhibition of PNPLA6 binding to FP-biotin in [12C][14N]-lysine, arginine and [13C6][15N2]-lysine, arginine labeled HEK293T cells at 20 uM after 1 hr by isotopic activity-based protein profiling-MudPIT assay; type: cell-based; details: HEK-293T; in short: as §1
[12] = target: Lysophospholipase-like protein 1 (Homo sapiens) (UniProt Q5VWZ2); experiment: Inhibition of LYPLAL1 binding to FP-biotin in [12C][14N]-lysine, arginine and [13C6][15N2]-lysine, arginine labeled HEK293T cells at 20 uM after 1 hr by isotopic activity-based protein profiling-MudPIT assay; type: cell-based; details: HEK-293T; in short: as §1
[13] = target: T1, Protein phosphatase methylesterase 1 (Homo sapiens); details: HEK-293T, 20 uM
[14] = target: sn-1-specific diacylglycerol lipase ABHD11 (Homo sapiens) (UniProt Q8NFV4); experiment: Inhibition of ABHD11 binding to FP-biotin in [12C][14N]-lysine, arginine and [13C6][15N2]-lysine, arginine labeled HEK293T cells at 20 uM after 1 hr by isotopic activity-based protein profiling-MudPIT assay; type: cell-based; details: HEK-293T; in short: as §1
[15] = target: Cytosolic phospholipase A2 (Homo sapiens) (UniProt P47712); experiment: Inhibition of PLA2G4A binding to FP-biotin in [12C][14N]-lysine, arginine and [13C6][15N2]-lysine, arginine labeled HEK293T cells at 20 uM after 1 hr by isotopic activity-based protein profiling-MudPIT assay; type: cell-based; details: HEK-293T; in short: as §1
[16] = target: Lysosomal protective protein (Homo sapiens) (UniProt P10619); experiment: Inhibition of CTSA binding to FP-biotin in [12C][14N]-lysine, arginine and [13C6][15N2]-lysine, arginine labeled HEK293T cells at 20 uM after 1 hr by isotopic activity-based protein profiling-MudPIT assay; type: cell-based; details: HEK-293T; in short: as §1
[17] = target: Acylamino-acid-releasing enzyme (Homo sapiens) (UniProt P13798); experiment: Inhibition of APEH binding to FP-biotin in [12C][14N]-lysine, arginine and [13C6][15N2]-lysine, arginine labeled HEK293T cells at 20 uM after 1 hr by isotopic activity-based protein profiling-MudPIT assay; type: cell-based; details: HEK-293T; in short: as §1
Acylamino-acid-releasing enzyme (Homo sapiens), sequence (P13798 whole entry): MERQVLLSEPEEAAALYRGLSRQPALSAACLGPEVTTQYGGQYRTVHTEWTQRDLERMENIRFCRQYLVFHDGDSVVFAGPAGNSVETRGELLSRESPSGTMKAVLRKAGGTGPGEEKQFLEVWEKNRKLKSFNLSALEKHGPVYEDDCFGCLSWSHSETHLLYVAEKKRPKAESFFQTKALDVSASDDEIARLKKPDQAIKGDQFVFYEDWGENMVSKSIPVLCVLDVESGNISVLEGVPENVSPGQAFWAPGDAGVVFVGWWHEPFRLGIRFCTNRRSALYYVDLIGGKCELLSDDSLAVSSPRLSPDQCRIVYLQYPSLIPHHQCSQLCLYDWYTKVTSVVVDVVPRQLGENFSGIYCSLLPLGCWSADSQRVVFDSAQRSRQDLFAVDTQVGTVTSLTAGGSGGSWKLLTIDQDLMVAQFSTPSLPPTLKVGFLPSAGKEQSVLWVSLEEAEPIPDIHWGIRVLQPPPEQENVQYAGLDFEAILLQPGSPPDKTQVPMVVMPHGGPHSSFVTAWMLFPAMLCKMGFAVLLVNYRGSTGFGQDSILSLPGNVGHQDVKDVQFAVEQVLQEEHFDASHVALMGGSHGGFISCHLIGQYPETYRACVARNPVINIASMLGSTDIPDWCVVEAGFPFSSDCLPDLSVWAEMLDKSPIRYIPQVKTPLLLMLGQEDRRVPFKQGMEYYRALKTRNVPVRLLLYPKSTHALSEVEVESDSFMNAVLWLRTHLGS

Lysosomal protective protein (Homo sapiens), sequence (P10619 29-326 limits assumed): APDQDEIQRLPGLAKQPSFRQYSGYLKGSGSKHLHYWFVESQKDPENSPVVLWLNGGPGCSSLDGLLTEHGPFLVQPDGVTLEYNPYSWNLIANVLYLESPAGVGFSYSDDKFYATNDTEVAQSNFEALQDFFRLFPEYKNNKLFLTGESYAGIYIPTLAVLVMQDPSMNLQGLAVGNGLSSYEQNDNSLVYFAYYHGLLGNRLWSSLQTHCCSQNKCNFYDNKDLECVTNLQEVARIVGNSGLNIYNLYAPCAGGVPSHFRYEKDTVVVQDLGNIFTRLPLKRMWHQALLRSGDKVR
Lysosomal protective protein (Homo sapiens), sequence (P10619 327-480 limits assumed): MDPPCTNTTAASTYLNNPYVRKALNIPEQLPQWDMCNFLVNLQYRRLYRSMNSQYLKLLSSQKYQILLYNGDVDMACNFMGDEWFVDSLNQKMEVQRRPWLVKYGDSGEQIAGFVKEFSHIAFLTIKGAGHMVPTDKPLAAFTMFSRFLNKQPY
Lysophospholipase-like protein 1 (Homo sapiens), sequence (Q5VWZ2 whole entry): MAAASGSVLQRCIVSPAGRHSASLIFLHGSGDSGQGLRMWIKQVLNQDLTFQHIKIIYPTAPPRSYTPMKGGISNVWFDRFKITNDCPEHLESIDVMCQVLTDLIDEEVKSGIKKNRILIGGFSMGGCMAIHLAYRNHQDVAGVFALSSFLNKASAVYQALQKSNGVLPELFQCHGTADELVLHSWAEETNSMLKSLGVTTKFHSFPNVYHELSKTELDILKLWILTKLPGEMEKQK
Lysosomal phospholipase A and acyltransferase (Homo sapiens), sequence (Q8NCC3 whole entry): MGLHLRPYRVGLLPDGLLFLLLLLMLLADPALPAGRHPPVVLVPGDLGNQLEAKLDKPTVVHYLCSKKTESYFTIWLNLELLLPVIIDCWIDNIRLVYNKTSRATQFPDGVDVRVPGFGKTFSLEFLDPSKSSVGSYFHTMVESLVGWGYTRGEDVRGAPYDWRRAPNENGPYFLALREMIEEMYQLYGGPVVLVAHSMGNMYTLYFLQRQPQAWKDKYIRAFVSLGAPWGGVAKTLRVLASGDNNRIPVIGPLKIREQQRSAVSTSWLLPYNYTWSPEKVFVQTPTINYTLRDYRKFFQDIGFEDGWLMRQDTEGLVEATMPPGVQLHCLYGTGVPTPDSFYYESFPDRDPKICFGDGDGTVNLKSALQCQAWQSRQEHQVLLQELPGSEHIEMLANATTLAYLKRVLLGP
Diacylglycerol lipase-beta (Homo sapiens), sequence (Q8NCG7 whole entry): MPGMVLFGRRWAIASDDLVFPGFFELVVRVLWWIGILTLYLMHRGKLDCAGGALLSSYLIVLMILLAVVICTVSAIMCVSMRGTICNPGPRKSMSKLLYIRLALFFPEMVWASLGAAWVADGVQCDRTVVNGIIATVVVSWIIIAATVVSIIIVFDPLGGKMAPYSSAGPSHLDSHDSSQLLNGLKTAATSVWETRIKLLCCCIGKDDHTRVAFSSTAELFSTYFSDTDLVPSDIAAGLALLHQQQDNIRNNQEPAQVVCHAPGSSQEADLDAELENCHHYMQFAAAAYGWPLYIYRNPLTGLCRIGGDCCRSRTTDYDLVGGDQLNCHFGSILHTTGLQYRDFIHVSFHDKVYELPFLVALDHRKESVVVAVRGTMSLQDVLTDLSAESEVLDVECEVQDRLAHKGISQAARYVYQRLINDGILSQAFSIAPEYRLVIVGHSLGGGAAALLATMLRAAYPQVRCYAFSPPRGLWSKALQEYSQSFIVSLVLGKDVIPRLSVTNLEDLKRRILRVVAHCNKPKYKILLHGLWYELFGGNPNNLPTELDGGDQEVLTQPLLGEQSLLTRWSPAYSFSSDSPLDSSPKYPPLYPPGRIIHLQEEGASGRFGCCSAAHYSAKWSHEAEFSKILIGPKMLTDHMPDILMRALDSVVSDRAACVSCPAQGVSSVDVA
Acyl-protein thioesterase 1 (Homo sapiens), sequence (O75608 whole entry): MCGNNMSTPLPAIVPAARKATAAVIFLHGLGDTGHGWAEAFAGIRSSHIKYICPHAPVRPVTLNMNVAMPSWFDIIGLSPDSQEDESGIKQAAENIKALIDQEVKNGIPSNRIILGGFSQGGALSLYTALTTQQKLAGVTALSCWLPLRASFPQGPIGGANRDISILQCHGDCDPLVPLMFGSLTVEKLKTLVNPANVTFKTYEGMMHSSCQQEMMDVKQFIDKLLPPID
Patatin-like phospholipase domain-containing protein 6 (Homo sapiens), sequence (Q8IY17 whole entry, the tested form may be a part): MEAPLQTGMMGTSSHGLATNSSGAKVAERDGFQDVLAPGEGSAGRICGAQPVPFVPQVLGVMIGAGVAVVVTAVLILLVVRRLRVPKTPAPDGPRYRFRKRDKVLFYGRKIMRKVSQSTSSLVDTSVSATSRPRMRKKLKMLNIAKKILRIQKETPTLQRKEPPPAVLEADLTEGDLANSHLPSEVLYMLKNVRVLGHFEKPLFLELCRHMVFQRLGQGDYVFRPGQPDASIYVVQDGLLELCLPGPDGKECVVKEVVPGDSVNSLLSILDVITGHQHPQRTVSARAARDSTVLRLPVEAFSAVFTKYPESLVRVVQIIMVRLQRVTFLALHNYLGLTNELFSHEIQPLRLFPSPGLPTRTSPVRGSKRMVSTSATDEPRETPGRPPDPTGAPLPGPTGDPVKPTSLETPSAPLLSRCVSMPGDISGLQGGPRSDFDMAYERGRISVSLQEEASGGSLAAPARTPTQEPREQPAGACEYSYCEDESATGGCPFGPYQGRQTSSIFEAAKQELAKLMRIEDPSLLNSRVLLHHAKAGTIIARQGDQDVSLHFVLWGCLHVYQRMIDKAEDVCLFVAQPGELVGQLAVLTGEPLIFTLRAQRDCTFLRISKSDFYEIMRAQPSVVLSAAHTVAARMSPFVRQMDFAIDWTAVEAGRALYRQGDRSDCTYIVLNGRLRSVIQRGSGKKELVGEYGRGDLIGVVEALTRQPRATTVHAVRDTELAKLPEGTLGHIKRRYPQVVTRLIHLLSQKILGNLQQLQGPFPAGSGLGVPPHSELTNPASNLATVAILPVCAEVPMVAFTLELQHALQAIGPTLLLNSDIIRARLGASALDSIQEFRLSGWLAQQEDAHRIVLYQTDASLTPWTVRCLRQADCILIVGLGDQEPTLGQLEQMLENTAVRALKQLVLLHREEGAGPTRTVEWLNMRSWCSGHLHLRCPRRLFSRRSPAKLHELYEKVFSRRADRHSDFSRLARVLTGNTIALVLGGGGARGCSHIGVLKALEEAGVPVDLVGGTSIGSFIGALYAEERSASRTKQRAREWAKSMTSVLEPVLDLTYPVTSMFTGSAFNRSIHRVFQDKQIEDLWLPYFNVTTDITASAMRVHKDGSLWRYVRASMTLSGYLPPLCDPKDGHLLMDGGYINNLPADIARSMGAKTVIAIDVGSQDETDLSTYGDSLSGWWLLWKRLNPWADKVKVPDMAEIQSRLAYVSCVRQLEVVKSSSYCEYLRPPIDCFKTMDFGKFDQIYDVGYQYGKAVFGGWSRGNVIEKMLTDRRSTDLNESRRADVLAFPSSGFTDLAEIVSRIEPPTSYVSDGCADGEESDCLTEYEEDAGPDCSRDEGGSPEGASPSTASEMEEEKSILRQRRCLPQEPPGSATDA
Testis-expressed protein 30 (Homo sapiens), sequence (Q5JUR7 whole entry): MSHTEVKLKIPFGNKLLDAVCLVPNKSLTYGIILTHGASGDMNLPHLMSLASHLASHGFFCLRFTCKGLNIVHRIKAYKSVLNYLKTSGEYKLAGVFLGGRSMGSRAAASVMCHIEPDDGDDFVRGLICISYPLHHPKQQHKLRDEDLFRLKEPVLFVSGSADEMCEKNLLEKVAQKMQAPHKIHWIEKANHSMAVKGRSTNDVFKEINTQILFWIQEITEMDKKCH
S-formylglutathione hydrolase (Homo sapiens), sequence (P10768 whole entry, the tested form may be a part): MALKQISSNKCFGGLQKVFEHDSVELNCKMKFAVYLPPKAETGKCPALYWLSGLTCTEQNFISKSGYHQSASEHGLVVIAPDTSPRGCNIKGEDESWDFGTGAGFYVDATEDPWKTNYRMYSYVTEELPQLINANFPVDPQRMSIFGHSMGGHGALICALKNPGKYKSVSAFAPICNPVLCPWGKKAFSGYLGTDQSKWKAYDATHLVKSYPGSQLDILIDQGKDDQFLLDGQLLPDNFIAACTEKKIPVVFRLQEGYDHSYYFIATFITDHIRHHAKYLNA
sn-1-specific diacylglycerol lipase ABHD11 (Homo sapiens), sequence (Q8NFV4 whole entry): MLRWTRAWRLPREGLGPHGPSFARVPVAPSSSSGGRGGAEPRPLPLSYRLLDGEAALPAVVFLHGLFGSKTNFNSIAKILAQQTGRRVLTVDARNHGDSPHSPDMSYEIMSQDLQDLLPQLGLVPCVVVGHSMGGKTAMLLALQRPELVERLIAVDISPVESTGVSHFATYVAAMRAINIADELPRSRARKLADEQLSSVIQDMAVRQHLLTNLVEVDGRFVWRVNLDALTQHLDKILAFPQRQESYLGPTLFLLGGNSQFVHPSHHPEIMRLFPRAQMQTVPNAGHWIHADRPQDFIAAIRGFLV

inhibition [1]: inactive
inhibition [2]: inactive
inhibition [3]: Active
inhibition [4]: inactive
inhibition [5]: 80%
inhibition [6]: inactive
inhibition [7]: inactive
inhibition [8]: inactive
inhibition [9]: inactive
inhibition [10]: inactive
inhibition [11]: inactive
inhibition [12]: inactive
inhibition [13]: Active
inhibition [14]: inactive
inhibition [15]: inactive
inhibition [16]: inactive
inhibition [17]: inactive
SMILES: N#C/C(=C\c1cccn1S(=O)(=O)c1cccc([N+](=O)[O-])c1)S(=O)(=O)c1ccc(F)cc1
